Experimental findings from PubChem BioAssay are described below.

Molecules are shown by their SMILES. Calls of active or inactive are those of the source.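 The calls were made as follows, unless noted: active = inhibition of the reporter signal at or above 50%; inactive = inhibition below 50%.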

Assay [1] can be described thus: inhibitors of TNFa-induced NFkB p65 translocation, primary screen, imaging, HUVEC, MLSMR starter and 10KST1 sets (AID 438;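 active = inhibition above 20% together with a positive visual image hit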;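 also: compound added about 3h40 before a 20 min TNFalpha stimulation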;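 as to inhibition: signal is the nuclear over cytoplasmic p65 intensity ratio per well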). The settings on record: HUVEC TNFa-induced p65 nuclear translocation; cell count: measured here: nuclei count (cytotoxicity indicator), at 2.08 µM; inhibition: at 2 µM, stronger effect = higher value, 0% TNFa-plus-vehicle, 100% no-TNFa wells.
Assay [2] can be described thus: inhibitors of mutant huntingtin aggregation, primary screen, imaging, exon1htt(103Q)mCFP cells, high-content imaging (AID 483;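 active = visual image review flags a hit and inhibition of aggregation exceeds 20%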;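 also: compound exposure lasted 3 days before fixation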;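 as to nuclei count: percent of the per-plate median nuclei count of sample wells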). The settings on record: exon1htt(103Q)mCFP cell line, aggregate imaging, at 2 µM; inhibition of aggregation: stronger effect = higher value; nuclei count: measured here: cell count, toxicity.
A short description of assay [3]: inhibitors of E-selectin induction by TNFa, primary screen, imaging, HUVEC, immunofluorescence, MLSMR starter and 10KST1 sets (AID 487;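 active = visually confirmed hit in the image check and inhibition above 20%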;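 as to inhibition: signal is fraction of cell area covered by stained E-selectin grains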;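 as to nuclei count: 100% = median nuclei count of all wells on the same plate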). The settings on record: HUVEC TNFalpha-induced E-selectin immunofluorescence imaging, at 2 µM; inhibition: stronger effect = higher value; nuclei count: measured here: cell number, toxicity.
Assay [4] deals with Voltage-gated potassium channel subunit beta-2 (Rattus norvegicus) (UniProt P62483). The assay is described as follows: KvBeta enzyme negative modulators, primary screen, biochemical, NADPH fluorescence (AID 622;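 active = fluorescence slope higher than the sample average by over 3 SD, cut at about -0.22 in these data, passing the limit was not always enough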;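 also: slope of raw intensity against log time taken from 70 to 1610 s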). The following applies: recombinant KvBeta, 4-cyanobenzaldehyde reduction, at 10 µM, stronger effect = higher value.
Sequence of Voltage-gated potassium channel subunit beta-2 (Rattus norvegicus) (P62483 whole entry, looked up): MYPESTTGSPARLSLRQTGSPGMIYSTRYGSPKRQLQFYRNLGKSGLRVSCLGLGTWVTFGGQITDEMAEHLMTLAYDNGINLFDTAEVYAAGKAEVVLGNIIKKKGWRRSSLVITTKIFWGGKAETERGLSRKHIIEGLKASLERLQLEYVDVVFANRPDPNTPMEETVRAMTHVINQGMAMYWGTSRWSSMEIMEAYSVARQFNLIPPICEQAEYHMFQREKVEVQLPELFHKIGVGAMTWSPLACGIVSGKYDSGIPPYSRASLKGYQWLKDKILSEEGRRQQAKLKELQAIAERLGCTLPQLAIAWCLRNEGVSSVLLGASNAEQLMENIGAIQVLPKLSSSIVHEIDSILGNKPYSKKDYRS
The target is the same in assay [5]. The assay is described as follows: KvBeta positive modulators, primary screen, biochemical, NADPH fluorescence (AID 623;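 active = NADPH fluorescence slope more negative than the mean of all samples by about 3 SD, 99.7% confidence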;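 also: fluorescence intensity change per second fitted from 20 to 320 s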). The following applies: Recombinant KvBeta, NADPH fluorescence decrease slope, 10 min; at 10 µM; stronger effect = lower value.
Assay [6] addresses Muscarinic acetylcholine receptor M4 (Homo sapiens) (UniProt P08173). The assay can be described thus: compounds altering M4/GIRK thallium flux, either direction, primary screen, M4 allosteric agonist project, cell-based, HEK293 M4/GIRK, BTC-AM (AID 625;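 active = fluorescence slope after compound addition differing from the mean of all tested samples at 99.7% confidence, mostly higher but some lower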;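 also: thallium influx through GIRK channels coupled to M4 in HEK293 cells with BTC-AM dye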). The settings on record: at 10 µM, actives lie on both sides. The method, boiled down: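 Assay system: HEK293 cells with M4 receptor and GIRK channels / Controls: carbachol and DMSO controls / Schedule: 1 h dye loading, 2 min kinetic read / Technique: kinetic fluorescence with BTC-AM dye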

The nature of assay [7]: inhibitors of Sendai virus-induced IRF3 signaling, primary screen, TLR/RLR signaling modifier project, cell-based, Sendai virus stimulus, luciferase, 10K MLSCN set (AID 602276;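 active = inhibition at or above 50% at 10 µM; inactive = inhibition below 50%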;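 also: firefly luciferase from ISG56 promoter only with Renilla not read in this screen; 0% = Sendai virus plus DMSO and 100% = medium plus DMSO without virus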). The following applies: HEK293 RL24 IRF3 luciferase reporter, at 10 µM, stronger effect = higher value.
Assay [8] can be described thus: inhibitors of poly I:C-induced TLR3 signaling, primary screen, cell-based, poly I:C stimulus, luciferase, 10K MLSCN set (AID 602277). The following applies: HEK293-TLR3 RL24 IRF3 luciferase reporter, at 10 µM, stronger effect = higher value.

Sequence of Muscarinic acetylcholine receptor M4 (Homo sapiens) (P08173 whole entry, looked up): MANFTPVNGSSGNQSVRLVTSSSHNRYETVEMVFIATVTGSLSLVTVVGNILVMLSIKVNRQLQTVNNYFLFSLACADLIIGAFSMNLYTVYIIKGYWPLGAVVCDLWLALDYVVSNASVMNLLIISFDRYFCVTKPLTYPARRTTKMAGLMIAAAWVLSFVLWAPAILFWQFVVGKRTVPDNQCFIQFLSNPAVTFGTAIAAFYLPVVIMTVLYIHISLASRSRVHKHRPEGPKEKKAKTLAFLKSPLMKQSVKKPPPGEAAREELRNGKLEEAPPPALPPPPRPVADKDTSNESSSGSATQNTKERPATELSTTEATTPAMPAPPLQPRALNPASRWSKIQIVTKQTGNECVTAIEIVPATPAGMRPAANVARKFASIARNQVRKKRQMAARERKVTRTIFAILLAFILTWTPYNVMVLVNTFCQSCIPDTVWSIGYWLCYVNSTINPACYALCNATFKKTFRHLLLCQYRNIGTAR

Consider `O=S(=O)(CCOc1ccccc1)c1nc2ccccc2[nH]1`, for which, in assay [1], the cell count turned out to be 332. The inhibition in assay [1] was -11.8% (inactive); in assay [3], -77.3% (inactive); in assay [7], 19.7% (inactive); in assay [8] it was 13.7% (inactive). The inhibition of aggregation in assay [2] is -12.8% (inactive). Besides, the nuclei count in assay [2] stood at 99.9%; in assay [3] it was 106%. Also, the fluorescence slope in assay [4] was -0.566 (inactive); in assay [6], 0.00411 (inactive). Moreover, the NADPH fluorescence slope in assay [5] was -9e-05 (inactive).
With `C=CCN(CC=C)C(=O)CN1C(=O)c2ccccc2C1=O`, in assay [1], the cell count is 356. The inhibition in assay [1] is 0.2% (inactive); in assay [3], -103% (inactive); in assay [7], 19.9% (inactive); in assay [8], 22.1% (inactive). Also, in assay [2], the inhibition of aggregation is 27.5% (inactive). Further, the nuclei count was found to be 83.2% in assay [2] and 117% in assay [3]. In addition, the fluorescence slope in assay [4] is -0.572 (inactive); in assay [6], 0.0065 (inactive). The NADPH fluorescence slope in assay [5] is -1.3e-05 (inactive).
On to `O=C(O)COc1ccc2occ(C(=O)c3ccccc3)c2c1`, for which the cell count in assay [1] was 232. The inhibition in assay [1] is -4.4% (inactive); in assay [3], -56.2% (inactive); in assay [7] it was 10.3% (inactive); in assay [8] it was 4.56% (inactive). Besides, the inhibition of aggregation in assay [2] was 24.2% (inactive). Moreover, the values for the nuclei count in assay [2] and in assay [3] were 94.5% and 104%, respectively. Besides, the fluorescence slope in assay [4] was -0.592 (inactive); in assay [6], 0.00364 (inactive). The NADPH fluorescence slope in assay [5] was -4.3e-05 (inactive).
As to `CS(=O)(=O)c1ncc(Cl)c(C(=O)Nc2ccc(N3CCOCC3)cc2)n1`, the cell count in assay [1] was 351. The inhibition was -2.1% (inactive) in assay [1], 24.9% (inactive) in assay [3], 21.4% (inactive) in assay [7] and 62.8% (active) in assay [8]. The inhibition of aggregation in assay [2] is -35.6% (inactive). Besides, the nuclei count in assay [2] stood at 112%; in assay [3], 111%. The figures for the fluorescence slope in assay [4] and in assay [6] were -0.46 (inactive) and 0.00607 (inactive), respectively. In addition, the NADPH fluorescence slope in assay [5] is 2.2e-05 (inactive).
On to `CCCc1nc2ccccc2c2nc(N)nn12`, for which the cell count in assay [1] turned out to be 435. The inhibition is 7.7% (inactive) in assay [1], 21.4% (inactive) in assay [3], 13.7% (inactive) in assay [7] and 12.1% (inactive) in assay [8]. In addition, the inhibition of aggregation in assay [2] was 13.1% (inactive). The values for the nuclei count in assay [2] and in assay [3] were 82.1% and 101%, respectively. The fluorescence slope was -0.458 (inactive) in assay [4] and 0.00513 (inactive) in assay [6]. Also, in assay [5], the NADPH fluorescence slope was 3.4e-05 (inactive).
As to `CCOC(=O)CSc1nnc(CNC(=O)c2cccs2)n1-c1cc(OC)ccc1OC`, the cell count in assay [1] is 521. Moreover, the inhibition in assay [1] was -3.3% (inactive); in assay [3], -7.4% (inactive); in assay [7], 0.513% (inactive); in assay [8], 17.5% (inactive). The inhibition of aggregation in assay [2] is -5.1% (inactive). Also, the nuclei count worked out at 103% in assay [2] and 95.1% in assay [3]. Further, the figures for the fluorescence slope in assay [4] and in assay [6] were -0.545 (inactive) and 0.00509 (inactive), respectively. For the same molecule, the NADPH fluorescence slope in assay [5] was -2.7e-05 (inactive).
In the case of `CCNC(=O)N1c2ccc(OCC)cc2C(C)=CC1(C)C`, the cell count in assay [1] worked out at 599. The inhibition is 2.5% (inactive) in assay [1], -34% (inactive) in assay [3], -6.26% (inactive) in assay [7] and 4.09% (inactive) in assay [8]. In addition, the inhibition of aggregation in assay [2] was 37.2% (inactive). Also, the nuclei count in assay [2] is 94.1%; in assay [3], 102%. Besides, the fluorescence slope was -0.588 (inactive) in assay [4] and 0.00404 (inactive) in assay [6]. Moreover, the NADPH fluorescence slope in assay [5] is -3e-05 (inactive).
Take `O=C(CSc1nc2ccc(Cl)cc2[nH]1)NCc1ccco1`: in assay [1], the cell count is 273. Moreover, the inhibition in assay [1] is 17.8% (inactive); in assay [3] it was -3.9% (inactive); in assay [7] it was 17.9% (inactive); in assay [8], 20.8% (inactive). The inhibition of aggregation in assay [2] was -10.2% (inactive). Moreover, the nuclei count in assay [2] and in assay [3] was 109% each time. Besides, the fluorescence slope in assay [4] is -0.611 (inactive); in assay [6] it was 0.00642 (inactive). In addition, the NADPH fluorescence slope in assay [5] was 1.5e-05 (inactive).
